TNAP act hi DEA = increases human TNAP activity under high phosphate acceptor concentration | activation factor at 20 µM | P05186 | 200,000 tested, under 10 active | AID 1136 | purified TNAP, CDP-star luminescence, 1 M DEA, 30 min; active compounds read high; 0 = EDTA background, 1 = DMSO-only activity;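 active = activation factor at least 2 at 20 µM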
Target sequence (P05186 whole entry, looked up): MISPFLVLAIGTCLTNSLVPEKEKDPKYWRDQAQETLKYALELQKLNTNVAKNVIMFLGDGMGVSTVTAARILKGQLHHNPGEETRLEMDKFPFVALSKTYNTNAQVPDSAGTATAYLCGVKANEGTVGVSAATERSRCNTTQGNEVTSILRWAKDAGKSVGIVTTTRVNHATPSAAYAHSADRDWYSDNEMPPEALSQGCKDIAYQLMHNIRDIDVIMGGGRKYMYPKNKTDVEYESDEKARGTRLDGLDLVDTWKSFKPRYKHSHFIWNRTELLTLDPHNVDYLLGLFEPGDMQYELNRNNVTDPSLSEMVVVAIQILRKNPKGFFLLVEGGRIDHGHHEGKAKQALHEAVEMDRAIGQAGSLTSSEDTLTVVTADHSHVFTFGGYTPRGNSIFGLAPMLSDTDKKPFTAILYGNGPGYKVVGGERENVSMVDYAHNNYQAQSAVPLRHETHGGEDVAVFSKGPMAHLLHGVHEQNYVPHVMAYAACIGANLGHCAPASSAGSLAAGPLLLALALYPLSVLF
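Dosing: 20 µM single point. System: human TNAP. Amount: TNAP 1/800 final. Incubation: 30 min, room temperature. Read-out: TNAP activation factor scaled between EDTA and DMSO control wells. Signal: luminescence from CDP-star hydrolysis. Medium: 1 M DEA, pH 9.8, Mg2+, Zn2+. Control set: EDTA negative control, DMSO positive control.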
G6PDH CS = counter-screen for G6PDH assay hits: L. mesenteroides G6PDH inhibition. inhibition, % at 5 µM. actives 0.12% (n = 200,000). Purified L. mesenteroides G6PDH, diaphorase/resazurin coupled fluorescence, 45 min; in the data active = inhibition above about 50%
p97 ATPase inh = human p97 ATPase inhibition; P55072; recombinant p97 ATPase, Kinase-Glo ATP luminescence, 3 h; inhibition, % at 8 µM; actives 0.42% (n = 220,000); AID 1481; in the data active = inhibition above about 15%;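 also: 0% = DMSO vehicle and 100% = wells lacking enzyme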
TNAP inh no acc = blocks human TNAP activity with no phosphate acceptor present; inhibition, % at 20 µM; purified TNAP, CDP-star luminescence, 30 min; actives 0.26% (n = 200,000); P05186; AID 1012;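 active = tissue-nonspecific alkaline phosphatase inhibition above about 50% at 20 µM in the single-dose screen, limit read from the data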;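 also: 0% = DMSO negative control and 100% = EDTA positive control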
DTT redox prof = compounds producing H2O2 with reducing agent – biochemical, NIH compound library profiling, artefact control for MLSCN library redox annotation, primary screen; actives 0.03% (n = 200,000); activation, % at 10 µM; AID 878; DTT-dependent redox cycling H2O2, phenol red/HRP absorbance; 100% = 100 µM peroxide control, 0% = buffer;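 active = activation of at least 50% relative to the plate's high and low controls in the primary single-dose screen; inactive = activation below 50%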;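 also: compound incubated with DTT at 0.8 mM final as the reducing agent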
TNAP inh hiacc = TNAP (human) inhibition, high acceptor. P05186. purified TNAP, CDP-star luminescence, 1 M DEA. inhibition, % at 20 µM. actives 0.03% (n = 200,000);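 active = over 50% inhibition of tissue-nonspecific alkaline phosphatase at 20 µM in the single-dose screen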;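 also: plate controls were DMSO wells for no effect and EDTA-quenched wells as full inhibition for full effect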
p97 confirm = human p97 ATPase inhibition, confirmation | inhibition, % at 8 µM | shares compounds with p97 ATPase inh | actives 44% (n = 760) | recombinant p97 ATPase, Kinase-Glo ATP luminescence;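 active = percent inhibition of p97 ATPase above a set limit, the primary screen's mean plus 3 SD, cut at about 15% in these data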;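 also: 0% = DMSO wells and 100% = wells lacking p97 protein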
The depositor's hits bear a star; x = no result shown. Only some compounds are listed: those with a hit (about 0.79% of all), similar ones and a draw of the others.

SMILES	TNAP act hi DEA	G6PDH CS	p97 ATPase inh	TNAP inh no acc	DTT redox prof	TNAP inh hiacc	p97 confirm
S=C(NCc1ccccc1)NNc1ccccc1	1	7	0	7	1	-1	x
COc1ccc2oc(=O)c(C(=O)C[n+]3cccc(C)c3)cc2c1	1	22	2	-1	0	0	x
CCC(=O)Nc1nc(-c2ccccc2)ns1	1	-3	-6	-13	0	-3	x
C=CCn1c(SCC(=O)NCc2ccco2)nc2ccccc2c1=O	1	-1	15*	-17	2	-4	8
O=[N+]([O-])c1c(NCc2ccco2)ccc2nonc12	x	x	18*	x	x	x	9
Cc1cccc(C)c1NC(=O)CSCc1cccc(CSCC(=O)Nc2c(C)cccc2C)n1	1	6	16*	-10	0	-3	4
CCSC1=NCCN1C(=O)C(C)(C)Oc1ccc(Cl)cc1	1	10	-7	-10	-2	-2	x
COc1cc(OC)cc(C(=O)NNC(=S)Nc2ccc(S(N)(=O)=O)cc2)c1	1	11	21*	-81	-2	3	25*
Cc1cccc(NC(=O)c2c(O)c3cccc4c3n(c2=O)CC4)c1	x	x	5	x	10	x	x
CN(CCOc1ccccc1)C(=O)c1cc([N+](=O)[O-])cc([N+](=O)[O-])c1	1	8	8	-9	0	-3	x
COc1cc(NC(=O)c2ccc3c(c2)OCO3)c2ncccc2c1	1	3	2	-8	1	-2	x
Cc1noc(C)c1COc1ccc(C(=O)OC(C)C(=O)Nc2ccc(S(=O)(=O)N3CCOCC3)cc2)cc1 (stereo not drawn)	1	-2	-3	-12	-1	-5	x
COc1ccccc1-c1nnc(Sc2nc([N+](=O)[O-])nn2C)o1	1	-6	16*	-13	0	-4	24*
Cc1ccccc1S(=O)(=O)c1c(C)cc(-c2ccccc2)[nH]c1=O	1.1	5	0	-14	2	-8	x
Nc1c(C(=O)Nc2ccccc2)sc2nc(-c3ccco3)ccc12	1	-2	19*	-1	0	-1	18*
O=C1NCCCC2c3cc(O)c4ccccc4c3OC12N1CCCCC1 (stereo not drawn)	1	56*	34*	-7	0	-3	14
N=C1/C(=C\c2coc3ccc(O)cc3c2=O)C(=O)N=C2SC=CN12	x	x	28*	x	x	x	24*
CCOc1ccccc1CN1C(=O)c2ccccc2C1C(=O)NCC1CCCO1 (stereo not drawn)	1	-13	4	-9	1	4	x
C=CCn1c(SCC(=O)Nc2ncc(Cc3ccc(C)c(Cl)c3)s2)nnc1-c1ccncc1	1	11	1	1	0	2	x
O=C(Nc1cccc(F)c1)c1c(O)c2cccc3c2n(c1=O)CCC3	1	7	18*	-7	6	-4	8
CC(C)N(C(=O)COC(=O)[C@H](C)NC(N)=O)c1ccccc1	1	6	15*	-10	0	-3	3
C=CCN1C(=NC(=O)CC)SC2CS(=O)(=O)CC21 (stereo not drawn)	1	1	2	-12	-3	-5	x
NC(=S)NNc1cccc2cccnc12	0.8	39	16*	38	0	19	11
O=C(NCCC1CC1(Cl)Cl)Nc1ccccc1 (stereo not drawn)	x	x	23*	x	x	x	6
CC1=NN(c2ccc(C)cc2C)C(=O)C1C(c1cccc(O)c1)C1C(=O)N(c2ccc(C)cc2C)N=C1C (stereo not drawn)	1	-6	23*	-13	1	-5	6
SMILES	TNAP act hi DEA	G6PDH CS	p97 ATPase inh	TNAP inh no acc	DTT redox prof	TNAP inh hiacc	p97 confirm
CCCCC[n+]1ccn(C2=C([O-])c3ccccc3C(=O)/C2=N\S(=O)(=O)c2ccc(Br)cc2)c1	x	x	5	x	x	x	x
CCOC(=O)C1=C(c2ccccc2)NC(N)=NC1c1ccc(OCc2ccc(C(=O)OC)cc2)cc1 (stereo not drawn)	x	x	33*	x	x	x	35*
Cc1cccc(N=C2NC(=O)/C(=C/C=C/c3ccco3)S2)c1C	0.8	14	21*	22	1	17	12
O=C(Oc1cccc(Br)c1)c1cccnc1	1	-4	2	-14	-3	-4	x
COc1cccc(NCc2ccc([N+](=O)[O-])s2)c1	0.9	-2	2	-12	0	8	x
CC1=NN(c2ccc(C)cc2)C(=O)/C1=C\C=C\c1ccccc1	1	-4	3	5	0	3	x
CC(C)OC(=O)CSc1n[nH]c(-c2cccnc2)n1	1.1	10	15*	-4	2	-9	3
COc1cc(/C=C2\SC(=S)N(NC(=O)c3ccncc3)C2=O)ccc1O	x	x	0	x	x	x	x
O=C(O)CCC(=O)Nc1ccc(Sc2ccc([N+](=O)[O-])cc2)cc1	1	22	8	-33	5	2	x
C/C(=N\NC(=O)c1nn(C)c(C)c1Br)c1ccc(NC(=O)c2ccccc2F)cc1	1	-20	-1	0	0	-1	x
COC(=O)c1ccc(S(=O)(=O)N2CCCCCC2)cc1	1	0	2	0	2	-2	x
CNC(=O)c1c(NC(=O)c2ccc(S(=O)(=O)N3CCCc4ccccc43)cc2)sc2c1CCN(C)C2	x	x	10	x	x	x	x
COc1ccccc1N1CCN(Cc2cc(=O)n3ccsc3n2)CC1	1	4	16*	7	-4	4	9
COC(=O)c1ccccc1NC(=O)c1sc(N)nc1C	1	8	15*	-9	0	-4	7
CCOC(=O)c1sc(NC(=O)CSc2nc(C)cc(C)n2)c(C#N)c1C	1	-4	-1	-16	2	-5	x
Cc1cc(Sc2nc(N(C)C)nc(N(C)C)n2)nc(Cl)n1	1	13	-5	-9	-2	-4	x
O=C(Nc1cccc2nsnc12)c1ccc(-c2cccc(Cl)c2)o1	1	13	18*	-5	1	4	5
N#Cc1cc2c(=O)n3ccccc3nc2n(-c2ccccc2Cl)c1=O	1	-1	3	-6	0	-2	x
Cc1cc(NCc2ccccc2)nc(-c2ccccc2O)n1	1.1	-2	20*	-16	-1	-10	35*
Cc1ncn(C23CC4CC(CC(C4)C2)C3)n1	1	4	3	-8	0	-4	x
Cn1c(=NC(=O)CCl)sc2ccccc21	1.1	-2	20*	-8	-4	-5	22*
